In ChEMBL document CHEMBL5108089, “Structure-based discovery of potent inhibitors of Axl: design, synthesis, and biological evaluation” (RSC Med Chem, 2022):

Columns and labels:
[1] = Metabolic stability in human liver microsomes assessed as half-life preincubated for 10 mins followed by NADPH addition and measured upto 60 mins by LC-MS/MS analysis; type: ADME, Microsome; conditions: time < 70 min
[2] = Metabolic stability in rat liver microsomes assessed as intrinsic clearance preincubated for 10 mins followed by NADPH addition and measured upto 60 mins by LC-MS/MS analysis; type: ADME, Microsome; conditions: time < 70 min, read-out: CLH
[3] = Metabolic stability in human liver microsomes assessed as intrinsic clearance preincubated for 10 mins followed by NADPH addition and measured upto 60 mins by LC-MS/MS analysis; type: ADME, Microsome; conditions: time < 70 min, read-out: CLH
[4] = Intrinsic clearance in human; type: ADME
[5] = Intrinsic clearance in rat; type: ADME
[6] = Metabolic stability in rat liver microsomes assessed as half-life preincubated for 10 mins followed by NADPH addition and measured upto 60 mins by LC-MS/MS analysis; type: ADME, Microsome; conditions: time < 70 min
[7] = Cmax in Sprague-Dawley rat at 1 mg/kg, iv measured upto 24 hrs by LC-MS/MS analysis; type: ADME, organism-based; set-up: time < 24 hrs, dose 1 mg/kg, route iv; conditions: in vivo
[8] = Cmax in Sprague-Dawley rat at 5 mg/kg, po measured upto 24 hrs by LC-MS/MS analysis; type: ADME, organism-based; set-up: dose 5 mg/kg, time < 24 hrs, route po; conditions: in vivo
[9] = AUC (0 to last) in Sprague-Dawley rat at 1 mg/kg, iv measured upto 24 hrs by LC-MS/MS analysis; type: ADME, organism-based; set-up: dose 1 mg/kg, time < 24 hrs, route iv; conditions: in vivo
[10] = Clearance in Sprague-Dawley rat at 1 mg/kg, iv measured upto 24 hrs by LC-MS/MS analysis; type: ADME, organism-based; conditions: in vivo
[11] = Half-life in Sprague-Dawley rat at 5 mg/kg, po measured upto 24 hrs by LC-MS/MS analysis; type: ADME, organism-based; conditions: in vivo
[12] = AUC (0 to last) in Sprague-Dawley rat at 5 mg/kg, po measured upto 24 hrs by LC-MS/MS analysis; type: ADME, organism-based; set-up: dose 5 mg/kg, time < 24 hrs, route po; conditions: in vivo
[13] = Oral bioavailability in Sprague-Dawley rat at 5 mg/kg measured upto 24 hrs by LC-MS/MS analysis; type: ADME, organism-based; conditions: in vivo
[14] = Half-life in Sprague-Dawley rat at 1 mg/kg, iv measured upto 24 hrs by LC-MS/MS analysis; type: ADME, organism-based; conditions: in vivo
[15] = target: Tyrosine-protein kinase JAK2 (Homo sapiens, UniProt O60674); assay: Inhibition of human JAK2 using KTFCGTPEYLAPEVRREPRILSEEEQEMFRDFDYIADWC as substrate incubated for 40 mins in the presence of [gamma33P]ATP by scintillation counting analysis
How it was run: (§1)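 Human kinase, radiometric: incubated in 8 mM MOPS pH 7.0, 0.2 mM EDTA, 10 mM magnesium acetate with [γ-33P]-ATP; started by Mg/ATP mix, 40 min at room temperature, stopped with phosphoric acid to 0.5%. Spotted on P30 filtermat, washed 4×4 min in 0.425% phosphoric acid and once in methanol, dried, scintillation counted.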

Aurora kinase B = Aurora kinase B (Homo sapiens, UniProt Q96GD4); assay: Inhibition of human Aurora B using AKRRRLSSLRA as substrate incubated for 40 mins in the presence of [gamma33P]ATP by scintillation counting analysis; how it was run: as §1
[16] = target: T1, Tyrosine-protein kinase receptor UFO (Homo sapiens, UniProt P30530); assay: Inhibition of human Axl using KKSRGDYMTMQIG as substrate incubated for 40 mins in the presence of [gamma33P]ATP by scintillation counting analysis
T1 sequence (P30530 whole entry): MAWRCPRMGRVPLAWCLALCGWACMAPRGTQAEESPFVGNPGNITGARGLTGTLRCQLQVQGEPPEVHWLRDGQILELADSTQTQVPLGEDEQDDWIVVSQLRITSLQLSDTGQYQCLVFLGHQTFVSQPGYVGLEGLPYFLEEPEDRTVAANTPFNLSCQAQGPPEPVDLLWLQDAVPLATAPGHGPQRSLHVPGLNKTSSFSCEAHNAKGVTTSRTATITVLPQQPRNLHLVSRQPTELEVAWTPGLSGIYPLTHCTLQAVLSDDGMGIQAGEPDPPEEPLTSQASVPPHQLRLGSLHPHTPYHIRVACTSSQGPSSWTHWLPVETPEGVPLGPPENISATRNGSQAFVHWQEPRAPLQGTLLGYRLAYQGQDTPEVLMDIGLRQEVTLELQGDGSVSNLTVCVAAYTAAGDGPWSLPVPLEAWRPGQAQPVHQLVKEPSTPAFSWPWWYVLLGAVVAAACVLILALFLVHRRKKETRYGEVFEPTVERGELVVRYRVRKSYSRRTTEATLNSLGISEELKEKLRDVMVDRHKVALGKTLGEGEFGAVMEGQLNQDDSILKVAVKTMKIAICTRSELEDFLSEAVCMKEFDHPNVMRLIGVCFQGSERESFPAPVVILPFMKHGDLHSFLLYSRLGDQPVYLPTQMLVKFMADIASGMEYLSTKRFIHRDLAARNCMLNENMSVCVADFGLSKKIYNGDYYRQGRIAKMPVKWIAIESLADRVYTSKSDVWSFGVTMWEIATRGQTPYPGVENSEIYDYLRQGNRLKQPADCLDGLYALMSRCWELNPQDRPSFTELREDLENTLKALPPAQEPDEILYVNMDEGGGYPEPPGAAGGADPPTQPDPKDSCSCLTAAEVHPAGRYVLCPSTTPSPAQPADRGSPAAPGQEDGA

[17] = target: ALK tyrosine kinase receptor (Homo sapiens, UniProt Q9UM73); assay: Inhibition of human ALK using KKKSPGEYVNIEFG as substrate incubated for 40 mins in the presence of [gamma33P]ATP by scintillation counting analysis; how it was run: as §1
Chain of ALK tyrosine kinase receptor (Q9UM73 whole entry): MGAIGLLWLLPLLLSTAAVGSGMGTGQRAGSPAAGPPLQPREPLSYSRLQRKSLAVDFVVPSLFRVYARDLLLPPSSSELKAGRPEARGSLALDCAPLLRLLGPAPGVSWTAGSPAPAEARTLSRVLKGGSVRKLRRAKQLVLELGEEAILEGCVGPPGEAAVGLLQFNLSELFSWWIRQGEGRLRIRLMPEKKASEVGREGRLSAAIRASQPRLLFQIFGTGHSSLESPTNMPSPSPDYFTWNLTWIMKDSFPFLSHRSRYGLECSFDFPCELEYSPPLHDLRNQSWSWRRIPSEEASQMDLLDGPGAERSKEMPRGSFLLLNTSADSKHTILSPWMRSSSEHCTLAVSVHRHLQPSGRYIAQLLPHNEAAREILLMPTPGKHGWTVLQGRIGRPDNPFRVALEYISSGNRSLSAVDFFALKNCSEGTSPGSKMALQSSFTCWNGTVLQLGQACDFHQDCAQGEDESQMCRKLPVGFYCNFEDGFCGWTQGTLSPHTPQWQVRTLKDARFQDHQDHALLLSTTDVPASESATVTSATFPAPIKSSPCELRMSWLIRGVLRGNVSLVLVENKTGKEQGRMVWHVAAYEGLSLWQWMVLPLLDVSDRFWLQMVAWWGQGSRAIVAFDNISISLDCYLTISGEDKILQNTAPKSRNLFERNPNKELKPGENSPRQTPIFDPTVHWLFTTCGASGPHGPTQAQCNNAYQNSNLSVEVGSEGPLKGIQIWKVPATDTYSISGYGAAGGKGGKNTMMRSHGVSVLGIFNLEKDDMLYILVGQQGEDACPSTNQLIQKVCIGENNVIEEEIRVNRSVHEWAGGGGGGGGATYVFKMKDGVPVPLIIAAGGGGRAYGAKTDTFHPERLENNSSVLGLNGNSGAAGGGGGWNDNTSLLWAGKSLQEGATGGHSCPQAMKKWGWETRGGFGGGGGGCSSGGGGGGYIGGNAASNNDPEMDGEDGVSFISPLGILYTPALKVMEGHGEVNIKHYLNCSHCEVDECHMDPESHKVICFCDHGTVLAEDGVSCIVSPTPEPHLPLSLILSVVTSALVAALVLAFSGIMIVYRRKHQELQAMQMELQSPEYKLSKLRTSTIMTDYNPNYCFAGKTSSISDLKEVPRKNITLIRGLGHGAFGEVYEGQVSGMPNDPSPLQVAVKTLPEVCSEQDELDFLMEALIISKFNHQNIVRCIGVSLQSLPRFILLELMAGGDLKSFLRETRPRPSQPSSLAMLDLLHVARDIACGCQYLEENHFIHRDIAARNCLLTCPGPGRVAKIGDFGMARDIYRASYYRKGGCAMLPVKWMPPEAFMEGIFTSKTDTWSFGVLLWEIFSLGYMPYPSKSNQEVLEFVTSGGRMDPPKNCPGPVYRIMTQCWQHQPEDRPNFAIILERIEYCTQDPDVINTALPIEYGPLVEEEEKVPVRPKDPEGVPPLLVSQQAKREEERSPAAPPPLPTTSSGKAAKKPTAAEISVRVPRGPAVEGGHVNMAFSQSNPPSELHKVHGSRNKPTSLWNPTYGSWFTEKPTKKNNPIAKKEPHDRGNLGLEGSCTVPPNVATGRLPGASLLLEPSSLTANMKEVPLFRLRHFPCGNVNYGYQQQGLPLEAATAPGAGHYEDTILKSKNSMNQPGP

Chain of Tyrosine-protein kinase JAK2 (O60674 whole entry): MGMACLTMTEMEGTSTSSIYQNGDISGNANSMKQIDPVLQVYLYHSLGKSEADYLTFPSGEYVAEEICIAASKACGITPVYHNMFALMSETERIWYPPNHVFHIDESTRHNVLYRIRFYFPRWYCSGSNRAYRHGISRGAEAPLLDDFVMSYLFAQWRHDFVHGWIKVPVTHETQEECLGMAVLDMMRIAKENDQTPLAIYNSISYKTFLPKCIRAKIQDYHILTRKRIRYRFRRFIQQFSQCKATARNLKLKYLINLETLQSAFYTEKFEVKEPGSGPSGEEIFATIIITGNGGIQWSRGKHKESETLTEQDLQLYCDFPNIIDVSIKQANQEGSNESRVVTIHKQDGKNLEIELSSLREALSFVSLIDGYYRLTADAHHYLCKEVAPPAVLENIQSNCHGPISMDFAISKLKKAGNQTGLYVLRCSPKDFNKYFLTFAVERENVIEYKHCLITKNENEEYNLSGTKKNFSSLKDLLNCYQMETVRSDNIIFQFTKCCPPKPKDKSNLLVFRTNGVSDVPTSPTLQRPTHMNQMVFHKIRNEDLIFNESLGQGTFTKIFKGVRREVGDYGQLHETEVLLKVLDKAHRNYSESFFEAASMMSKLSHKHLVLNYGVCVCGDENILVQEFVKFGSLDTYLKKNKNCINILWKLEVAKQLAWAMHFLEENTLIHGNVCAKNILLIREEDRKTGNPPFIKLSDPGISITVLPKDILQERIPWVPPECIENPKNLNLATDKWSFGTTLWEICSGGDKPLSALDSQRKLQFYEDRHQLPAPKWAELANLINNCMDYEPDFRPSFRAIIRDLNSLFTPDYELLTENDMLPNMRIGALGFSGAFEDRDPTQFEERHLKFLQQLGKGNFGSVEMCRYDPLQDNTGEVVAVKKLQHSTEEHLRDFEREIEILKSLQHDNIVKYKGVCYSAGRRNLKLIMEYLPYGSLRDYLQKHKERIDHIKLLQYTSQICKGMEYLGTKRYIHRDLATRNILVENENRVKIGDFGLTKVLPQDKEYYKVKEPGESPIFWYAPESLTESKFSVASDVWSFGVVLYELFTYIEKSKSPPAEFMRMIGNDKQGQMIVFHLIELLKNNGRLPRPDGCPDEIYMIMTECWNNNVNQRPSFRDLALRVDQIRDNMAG
Chain of Aurora kinase B (Q96GD4 whole entry): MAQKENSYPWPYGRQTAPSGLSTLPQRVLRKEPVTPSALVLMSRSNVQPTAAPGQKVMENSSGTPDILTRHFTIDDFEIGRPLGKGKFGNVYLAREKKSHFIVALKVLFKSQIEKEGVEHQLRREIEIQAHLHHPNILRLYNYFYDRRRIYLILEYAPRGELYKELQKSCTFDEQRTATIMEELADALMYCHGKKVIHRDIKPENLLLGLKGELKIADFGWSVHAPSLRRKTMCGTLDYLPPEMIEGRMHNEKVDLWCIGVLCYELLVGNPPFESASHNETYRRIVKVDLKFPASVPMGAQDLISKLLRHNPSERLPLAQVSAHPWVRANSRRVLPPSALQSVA

Structure (SMILES) | half-life [1] [min] | CLint scaled [2] [mL/min/kg] | CLint scaled [3] [mL/min/kg] | CLint scaled [4] [mL/min/kg] | CLint scaled [5] [mL/min/kg] | half-life [6] [min] | Cmax [7] [ng/mL] | Cmax [8] [ng/mL] | AUClast [9] [ng·h/mL] | clearance [10] [mL/min/kg] | half-life [11] [min] | AUClast [12] [ng·h/mL] | bioavailability [13] [%] | half-life [14] [min] | IC50 [15] [nM] | IC50 (Aurora kinase B) [nM] | IC50 [16] [nM] | IC50 [17] [nM]
CN1CCC(N(C)c2ccc(Nc3ncc(Cl)c(Nc4ccccc4-c4ncn(C)n4)n3)cc2)CC1 | 74.2 | 162 | 23.4 | 11 | 41.2 | 15.4 |  |  |  |  |  |  |  |  |  |  |  | 
CC(=O)N1CCN(c2ccc(Nc3ncc(Cl)c(Nc4ccccc4-c4ncn(C(C)C)n4)n3)cc2)CC1 | 156 | 16.2 | 11.2 | 7.2 | 12.5 | 153 | 337 | 169 | 497 | 32.5 | 79.2 | 661 | 26.6 | 89.4 |  |  |  | 
Cc1nc(-c2ccccc2Nc2nc(Nc3ccc(CN4CCN(C)CC4)cc3)ncc2Cl)n[nH]1 |  |  |  |  |  |  |  |  |  |  |  |  |  |  | 130 | 4 | 11 | 500
CN1CCC(Oc2ccc(Nc3ncc(Cl)c(Nc4ccccc4-c4nnn(C)n4)n3)cc2)CC1 | 36.2 | 389 | 48 | 14.5 | 48.3 | 6.4 |  |  |  |  |  |  |  |  |  |  |  | 

Further lines, results first:

half-life [1] [min] | CLint scaled [2] [mL/min/kg] | CLint scaled [3] [mL/min/kg] | CLint scaled [4] [mL/min/kg] | CLint scaled [5] [mL/min/kg] | half-life [6] [min] | Cmax [7] [ng/mL] | Cmax [8] [ng/mL] | AUClast [9] [ng·h/mL] | clearance [10] [mL/min/kg] | half-life [11] [min] | AUClast [12] [ng·h/mL] | bioavailability [13] [%] | half-life [14] [min] | IC50 [15] [nM] | IC50 (Aurora kinase B) [nM] | IC50 [16] [nM] | IC50 [17] [nM] | Structure (SMILES)
2.4 | 1040 | 720 | 20.1 | 52.4 | 2.4 |  |  |  |  |  |  |  |  |  |  | 14 |  | CN1CCc2ccc(Nc3ncc(Cl)c(Nc4ccccc4S(=O)(=O)N(C)C)n3)cc2C1
1.82 | 1090 | 953 | 20.3 | 52.5 | 2.3 |  |  |  |  |  |  |  |  |  |  |  |  | CC(=O)N1CCc2ccc(Nc3ncc(Cl)c(Nc4ccccc4S(=O)(=O)N(C)C)n3)cc2C1
2.7 | 582 | 646 | 20.1 | 50.4 | 4.3 | 89.8 | 46.8 | 187 | 82.8 | 176 | 158 | 21.5 | 106 |  |  |  |  | CN1CCN(Cc2ccc(Nc3ncc(Cl)c(Nc4ccccc4S(=O)(=O)N(C)C)n3)cc2)CC1 [DUBERMATINIB]
4.4 | 339 | 393 | 19.6 | 47.5 | 7.3 |  |  |  |  |  |  |  |  |  |  |  |  | CN1CC2CN(C(=O)c3ccc(Nc4ncc(Cl)c(Nc5ccccc5S(=O)(=O)N(C)C)n4)cc3)CC2C1 (stereo not drawn)
